# Results: ChEMBL document CHEMBL2331466, “Neolignanamides, lignanamides, and other phenolic compounds from the root bark of Lycium chinense” (J Nat Prod, 2013)
# Test system: not listed separately
# Assay: Antioxidant activity assessed as inhibition of xanthine-xanthine oxidase generated superoxide anion radical production by NBT reduction assay
# Type: functional
# Outline: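 Superoxide produced by xanthine/xanthine oxidase. Final reaction contained xanthine 40 μM, xanthine oxidase 0.05 unit/mL, NBT 50 μM (in 20 mM phosphate buffer, pH 7.4) and graded sample concentrations. Incubated 37 °C for 20 min after adding enzyme. Absorbance read at 560 nm against blanks. Values are means of triplicate determinations.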
row,Structure (SMILES),IC50 [µM]
1,COc1cc2c(c(OC)c1O)C(c1ccc(O)c(O)c1)C(C(=O)NCCc1ccc(O)cc1)C(C(=O)NCCc1ccc(O)cc1)=C2 (stereo not given),50.1
2,O=C(/C=C/c1ccc(O)cc1)NCCc1ccc(O)cc1 [N-P-COUMAROYL TYRAMINE],52.6
3,O=C(CCc1ccc(O)c(O)c1)NCCc1ccc(O)cc1,30.2
4,O=C(/C=C/c1ccc(O)c(O)c1)NCCc1ccc(O)cc1,44.1
5,COc1cc(/C=C(/C(=O)NCCCCNC(C)=O)c2cc(O)c(O)cc2CCC(=O)NCCc2ccc(O)cc2)ccc1O,56.5
6,COc1cc2c(c(OC)c1O)[C@H](c1ccc(O)c(O)c1)[C@@H](C(=O)NCCc1ccc(O)cc1)C(C(=O)NCCCCNC(C)=O)=C2 (relative stereo),58
7,COc1cc([C@H]2Oc3ccc(/C=C\C(=O)NCCc4ccc(O)cc4)cc3O[C@@H]2CO)ccc1O (relative stereo),49.9
8,COc1cc([C@H]2Oc3ccc(/C=C/C(=O)NCCc4ccc(O)cc4)cc3O[C@@H]2CO)ccc1O (relative stereo),44.4
9,Cc1c(C)c2c(c(C)c1O)CCC(C)(C(=O)O)O2 (stereo not given) [TROLOX],27.2

# The remaining lines, values ahead:
row,IC50 [µM],Structure (SMILES)
1,46.4,COc1cc(O)cc([C@H]2Oc3ccc(/C=C/C(=O)NCCc4ccc(O)cc4)cc3O[C@@H]2C(=O)NCCc2ccc(O)cc2)c1 (relative stereo)
2,48.8,COc1ccc(/C=C/C(=O)NCCc2ccc(O)cc2)cc1O
3,44.1,COc1cc(O)cc([C@H]2Oc3ccc(/C=C\C(=O)NCCc4ccc(O)cc4)cc3O[C@@H]2C(=O)NCCc2ccc(O)cc2)c1 (relative stereo)
4,49.9,COc1cc(/C=C(/C(=O)NCCc2ccc(O)cc2)c2cc(O)c(O)cc2CCC(=O)NCCc2ccc(O)cc2)cc(OC)c1O
5,52.7,COc1cc(/C=C(/C(=O)NCCCCNC(C)=O)c2cc(O)c(O)cc2CCC(=O)NCCc2ccc(O)cc2)cc(OC)c1O
6,22.2,COc1cc(/C=C\C(=O)NCC(O)c2ccc(O)cc2)ccc1O (stereo not given)

# Test system: Radical scavenging activity
# Assay: Antioxidant activity assessed as DPPH radical scavenging activity after 30 mins
# Type: functional
# Outline: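 Test samples at 5−100 μg/mL (120 μL) combined with 30 μL of 0.75 mM DPPH in MeOH, in triplicate. Shaken in the dark at room temperature for 30 min, then absorbance read at 517 nm. Scavenging (%) = (1 − As/A0) × 100. IC50 is the concentration giving 50% DPPH inhibition. Trolox (5−100 μM) served as positive control.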
row,Structure (SMILES),IC50 [µM]
1,COc1cc2c(c(OC)c1O)C(c1ccc(O)c(O)c1)C(C(=O)NCCc1ccc(O)cc1)C(C(=O)NCCc1ccc(O)cc1)=C2 (stereo not given),46.5
2,O=C(/C=C/c1ccc(O)cc1)NCCc1ccc(O)cc1 [N-P-COUMAROYL TYRAMINE],63.5
3,O=C(CCc1ccc(O)c(O)c1)NCCc1ccc(O)cc1,61.2
4,O=C(/C=C/c1ccc(O)c(O)c1)NCCc1ccc(O)cc1,47.6
5,COc1cc(/C=C(/C(=O)NCCCCNC(C)=O)c2cc(O)c(O)cc2CCC(=O)NCCc2ccc(O)cc2)ccc1O,65.2
6,COc1cc2c(c(OC)c1O)[C@H](c1ccc(O)c(O)c1)[C@@H](C(=O)NCCc1ccc(O)cc1)C(C(=O)NCCCCNC(C)=O)=C2 (relative stereo),67
7,COc1cc([C@H]2Oc3ccc(/C=C\C(=O)NCCc4ccc(O)cc4)cc3O[C@@H]2CO)ccc1O (relative stereo),54.1
8,COc1cc([C@H]2Oc3ccc(/C=C/C(=O)NCCc4ccc(O)cc4)cc3O[C@@H]2CO)ccc1O (relative stereo),55.2
9,Cc1c(C)c2c(c(C)c1O)CCC(C)(C(=O)O)O2 (stereo not given) [TROLOX],33.5

# Other lines, results leading:
row,IC50 [µM],Structure (SMILES)
1,49.8,COc1cc(O)cc([C@H]2Oc3ccc(/C=C/C(=O)NCCc4ccc(O)cc4)cc3O[C@@H]2C(=O)NCCc2ccc(O)cc2)c1 (relative stereo)
2,67.7,COc1ccc(/C=C/C(=O)NCCc2ccc(O)cc2)cc1O
3,48.2,COc1cc(O)cc([C@H]2Oc3ccc(/C=C\C(=O)NCCc4ccc(O)cc4)cc3O[C@@H]2C(=O)NCCc2ccc(O)cc2)c1 (relative stereo)
4,57.1,COc1cc(/C=C(/C(=O)NCCc2ccc(O)cc2)c2cc(O)c(O)cc2CCC(=O)NCCc2ccc(O)cc2)cc(OC)c1O
5,64.7,COc1cc(/C=C(/C(=O)NCCCCNC(C)=O)c2cc(O)c(O)cc2CCC(=O)NCCc2ccc(O)cc2)cc(OC)c1O
6,61.2,COc1cc(/C=C\C(=O)NCC(O)c2ccc(O)cc2)ccc1O (stereo not given)
